{"data": "Measurements gathered from unrelated publications", "organism": "Clostridioides difficile", "read-out": "microbial growth", "note": "Each line is one published result; the experiments were not run side by side."}
{"SMILES": "O=C(Nc1ncc([N+](=O)[O-])s1)C1CCCCC1", "technique": "agar dilution", "strain": "VPI10463", "time": "18 h", "MIC": "5.9 µM"}
{"SMILES": "Oc1ccc(Oc2ccc(-c3noc(-c4ccc(O)cc4)n3)cc2)cc1", "technique": "broth dilution", "strain": "ATCC43255", "time": "48 h", "MIC": "8 to 128 µg/mL"}
{"SMILES": "Cc1ncc([N+](=O)[O-])n1CCO", "technique": "broth dilution", "strain": "630", "MIC": "> 0.5 µg/mL"}
{"SMILES": "O=C(O)Cc1ccc(Oc2ccc(-c3noc(-c4ccc(O)cc4)n3)cc2)cc1", "technique": "broth dilution", "time": "48 h", "MIC": "50 µg/mL"}
{"SMILES": "Oc1cc(-c2nc(-c3ccc(Oc4ccc(C(F)(F)F)cc4)cc3)no2)cc(F)c1O", "technique": "broth dilution", "strain": "ATCC43255", "time": "48 h", "MIC": "128 µg/mL"}
{"SMILES": "O=C(NCc1nc(-c2ccc(Br)cc2)c[nH]1)Nc1nc2ccc(OC(F)(F)F)cc2s1", "technique": "broth dilution", "strain": "R20291", "time": "24 h", "MIC": "12.5 to 25 µg/mL"}
{"SMILES": "Cl.NCCCc1ccc(Oc2ccc(-c3noc(-c4ccc(O)cc4)n3)cc2)cc1", "technique": "broth dilution", "time": "48 h", "MIC": "2 µg/mL"}
{"SMILES": "N#Cc1ccc(Oc2ccc(-c3noc(-c4ccc(O)cc4)n3)cc2)cc1", "technique": "broth dilution", "strain": "ATCC43255", "time": "48 h", "MIC": "8 to 128 µg/mL"}
{"SMILES": "O=C(NCc1nc(-c2ccc(Br)cc2)c[nH]1)[C@H]1CSC(c2ccccn2)=N1", "technique": "broth dilution", "strain": "R20291", "time": "24 h", "MIC": "> 50 µg/mL"}
{"SMILES": "COCCNc1ccc(-c2nc(-c3ccc(Oc4ccccc4)cc3)no2)cc1", "technique": "broth dilution", "time": "48 h", "MIC": "8 µg/mL"}
